What was measured:
Aromatase [1] = target: T1, Aromatase (Homo sapiens, UniProt P11511); assay: Inhibition of CYP19A1 (unknown origin) at 50 uM preincubated with NADPH followed by DBF substrate addition after 30 mins by fluorescence based assay relative to control
T1 sequence (P11511 whole entry): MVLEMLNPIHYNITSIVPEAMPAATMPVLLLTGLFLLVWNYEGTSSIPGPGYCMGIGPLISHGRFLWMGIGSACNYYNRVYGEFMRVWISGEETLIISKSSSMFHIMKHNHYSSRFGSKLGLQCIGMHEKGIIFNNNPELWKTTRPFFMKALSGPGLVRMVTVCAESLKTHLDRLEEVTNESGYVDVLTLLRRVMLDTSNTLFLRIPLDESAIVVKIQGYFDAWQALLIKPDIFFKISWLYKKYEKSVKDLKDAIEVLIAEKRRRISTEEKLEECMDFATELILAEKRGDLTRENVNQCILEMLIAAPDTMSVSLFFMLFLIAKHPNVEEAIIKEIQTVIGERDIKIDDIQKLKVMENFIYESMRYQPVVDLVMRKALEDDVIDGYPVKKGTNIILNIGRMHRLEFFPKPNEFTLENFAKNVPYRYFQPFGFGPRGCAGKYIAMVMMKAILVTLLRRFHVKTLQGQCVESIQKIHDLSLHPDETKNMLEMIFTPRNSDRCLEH
Summary of the method: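 Aromatase inhibition was screened at 50 μM test concentration. Activity is expressed as percent inhibition relative to vehicle-treated controls.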

[2] = target: NAD(P)H dehydrogenase [quinone] 1 (Mus musculus) (UniProt Q64669); assay: Induction of QR1 activity in mouse Hepa-1c1c7 cells assessed as induction ratio at 50 uM after 48 hrs by MTT assay relative to control; assay type: cell-based
Summary of the method: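 QR1 induction is reported as the induction ratio, meaning activity relative to control, measured at a test concentration of 50 μM.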

Aromatase [3] = target: T1, Aromatase; assay: Inhibition of CYP19A1 (unknown origin) preincubated with NADPH followed by DBF substrate addition after 30 mins by fluorescence based assay
[4] = target: NAD(P)H dehydrogenase [quinone] 1 (Mus musculus) (UniProt Q64669); assay: Induction of QR1 activity in mouse Hepa-1c1c7 cells assessed as drug concentration required to double enzyme activity after 48 hrs by MTT assay; assay type: cell-based
Summary of the method: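 CD is the concentration that doubles QR1 activity. It was determined only for compounds whose induction ratio at 50 μM exceeded 2.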

Chain of NAD(P)H dehydrogenase [quinone] 1 (Mus musculus) (Q64669 whole entry): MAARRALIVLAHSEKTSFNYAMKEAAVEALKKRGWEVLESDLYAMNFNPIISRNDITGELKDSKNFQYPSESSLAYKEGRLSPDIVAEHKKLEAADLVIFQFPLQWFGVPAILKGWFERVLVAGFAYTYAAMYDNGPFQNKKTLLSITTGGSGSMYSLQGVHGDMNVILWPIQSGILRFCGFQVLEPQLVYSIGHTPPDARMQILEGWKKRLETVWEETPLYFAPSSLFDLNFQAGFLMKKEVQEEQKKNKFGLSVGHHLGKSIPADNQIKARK

## CO/N=C/c1c(-c2ccccc2)[nH]c2ccccc12
Aromatase [1]
  inhibition at 50 µM: 24.7%
[2]
  Ratio: 1.3

## Cn1c(-c2ccccc2)cc2cc([N+](=O)[O-])ccc21
Aromatase [1]
  inhibition at 50 µM: 77%
[2]
  Ratio: 0.89
Aromatase [3]
  IC50: 3.88 µM

## Clc1cccc(-c2cc3ccccc3[nH]2)c1
Aromatase [1]
  inhibition at 50 µM: 24.1%
[2]
  Ratio: 5.2
[4]
  CD: 2.17 µM

## COc1ccc(-c2cc3ccccc3[nH]2)cc1
Aromatase [1]
  inhibition at 50 µM: 0%
[2]
  Ratio: 1.56

## Fc1cc(F)cc(-c2cc3ccccc3[nH]2)c1
Aromatase [1]
  inhibition at 50 µM: 11%
[2]
  Ratio: 0.58

## Nc1ccc2[nH]c(-c3ccc(Cl)c(Cl)c3)cc2c1
Aromatase [1]
  inhibition at 50 µM: 21.4%
[2]
  Ratio: 4.9
[4]
  CD: 10.3 µM

## c1ccc(-c2cc3ccccc3[nH]2)cc1 [2-PHENYL-1H-INDOLE]
Aromatase [1]
  inhibition at 50 µM: 27.8%

## c1ccc(Cn2c(-c3ccccc3)cc3ccccc32)cc1
Aromatase [1]
  inhibition at 50 µM: 0%
[2]
  Ratio: 0.37

## Clc1ccc(-c2cc3ccccc3[nH]2)cc1
Aromatase [1]
  inhibition at 50 µM: 15.8%
[4]
  CD: 2.75 µM

## Clc1ccc(-c2cc3ccccc3[nH]2)cc1Cl
Aromatase [1]
  inhibition at 50 µM: 22.6%
[2]
  Ratio: 0.57

## Cc1ccc2cc(-c3ccccc3)[nH]c2c1
Aromatase [1]
  inhibition at 50 µM: 32.4%
[2]
  Ratio: 1

## COCn1c(-c2ccccc2)cc2ccccc21
Aromatase [1]
  inhibition at 50 µM: 20.2%
[2]
  Ratio: 1.9

## Nc1ccc(-c2cc3ccccc3[nH]2)cc1
Aromatase [1]
  inhibition at 50 µM: 46.2%
[2]
  Ratio: 0.56

## O=[N+]([O-])c1ccc2[nH]c(-c3ccccc3)cc2c1
Aromatase [1]
  inhibition at 50 µM: 77.7%
[2]
  Ratio: 3.92
Aromatase [3]
  IC50: 9 µM
[4]
  CD: 5.76 µM

## Clc1ccc2cc(-c3ccccc3)[nH]c2c1
Aromatase [1]
  inhibition at 50 µM: 13.6%
[2]
  Ratio: 4.25
[4]
  CD: 6.8 µM

## Clc1ccc2[nH]c(-c3ccccc3)cc2c1
Aromatase [1]
  inhibition at 50 µM: 70.5%
[2]
  Ratio: 5.1
Aromatase [3]
  IC50: 22.8 µM
[4]
  CD: 5.5 µM

## c1ccc(C2Cc3ccccc3N2)cc1 (stereo not drawn)
Aromatase [1]
  inhibition at 50 µM: 49%
[2]
  Ratio: 1.8

## N#Cc1ccc2[nH]c(-c3cccnc3)cc2c1
Aromatase [1]
  inhibition at 50 µM: 93.7%
[2]
  Ratio: 2.1
Aromatase [3]
  IC50: 11.5 µM
[4]
  CD: 31.2 µM

## N#Cc1ccc2[nH]c(-c3ccccc3)cc2c1
Aromatase [1]
  inhibition at 50 µM: 82.3%
[2]
  Ratio: 1.06
Aromatase [3]
  IC50: 3.34 µM

## FC(F)(F)Oc1ccc(-c2cc3ccccc3[nH]2)cc1
Aromatase [1]
  inhibition at 50 µM: 1.86%
[2]
  Ratio: 2.48
[4]
  CD: 29.1 µM

## Nc1ccc2[nH]c(-c3ccccc3)cc2c1
Aromatase [1]
  inhibition at 50 µM: 41.4%
[2]
  Ratio: 0.72

## Cn1c(-c2ccc(Cl)c(Cl)c2)cc2ccccc21
Aromatase [1]
  inhibition at 50 µM: 20%
[2]
  Ratio: 4.4
[4]
  CD: 2.1 µM

## Clc1ccccc1-c1cc2ccccc2[nH]1
Aromatase [1]
  inhibition at 50 µM: 21.5%
[2]
  Ratio: 1.4

## Cc1ccccc1-c1cc2cc([N+](=O)[O-])ccc2[nH]1
Aromatase [1]
  inhibition at 50 µM: 71.5%
[2]
  Ratio: 0.78
Aromatase [3]
  IC50: 6.87 µM

## CN(C)c1ccc(-c2cc3ccccc3[nH]2)cc1
Aromatase [1]
  inhibition at 50 µM: 0%
[2]
  Ratio: 1.21

## Nc1ccccc1C#Cc1cc(F)cc(F)c1
Aromatase [1]
  inhibition at 50 µM: 9.27%
[2]
  Ratio: 1.48

## Nc1cccc(-c2cc3ccccc3[nH]2)c1
Aromatase [1]
  inhibition at 50 µM: 26.7%
[2]
  Ratio: 2.7
[4]
  CD: 18.4 µM

## C(=N\OCc1ccccc1)/c1c(-c2ccccc2)[nH]c2ccccc12
Aromatase [1]
  inhibition at 50 µM: 23.2%
[2]
  Ratio: 0.5

## CCCCCc1ccc(-c2cc3ccccc3[nH]2)cc1
Aromatase [1]
  inhibition at 50 µM: 0%
[2]
  Ratio: 0.78

## O=[N+]([O-])c1ccc2[nH]c(-c3ccc(Cl)c(Cl)c3)cc2c1
Aromatase [1]
  inhibition at 50 µM: 7.59%
[2]
  Ratio: 1.07

## c1ccc2[nH]c(-c3ccsc3)cc2c1
Aromatase [1]
  inhibition at 50 µM: 22%
[2]
  Ratio: 0.67

## Cn1c(-c2ccc(Cl)c(Cl)c2)cc2cc([N+](=O)[O-])ccc21
Aromatase [1]
  inhibition at 50 µM: 34%
[2]
  Ratio: 1.56

## Cc1ccccc1-c1cc2ccccc2[nH]1
Aromatase [1]
  inhibition at 50 µM: 27.1%
[2]
  Ratio: 0.54

## CC(C)(C)OC(=O)n1c(-c2ccccc2)cc2ccccc21
Aromatase [1]
  inhibition at 50 µM: 11.9%
[2]
  Ratio: 1

## COc1cc(OC)cc(-c2cc3ccccc3[nH]2)c1
Aromatase [1]
  inhibition at 50 µM: 9.18%
[2]
  Ratio: 3.75
[4]
  CD: 1.12 µM

## Cn1c(-c2ccccc2)cc2ccccc21
Aromatase [1]
  inhibition at 50 µM: 0%
[2]
  Ratio: 0.5

## COc1cccc(-c2cc3ccccc3[nH]2)c1
Aromatase [1]
  inhibition at 50 µM: 48.4%
[2]
  Ratio: 1.3

## c1cncc(-c2cc3ccccc3[nH]2)c1
Aromatase [1]
  inhibition at 50 µM: 81.5%
[2]
  Ratio: 1.14
Aromatase [3]
  IC50: 3.05 µM

## O/N=C/c1c(-c2ccccc2)[nH]c2ccccc12
Aromatase [1]
  inhibition at 50 µM: 40.4%
[2]
  Ratio: 3.1
[4]
  CD: 11.7 µM

## Fc1ccc(-c2cc3ccccc3[nH]2)cc1
Aromatase [1]
  inhibition at 50 µM: 21.8%
[2]
  Ratio: 2.73
[4]
  CD: 17.8 µM

## Brc1ccc2[nH]c(-c3ccccc3)cc2c1
Aromatase [1]
  inhibition at 50 µM: 58.1%
[2]
  Ratio: 5.5
Aromatase [3]
  IC50: 39.7 µM
[4]
  CD: 6.76 µM

## O=[N+]([O-])c1ccc2[nH]c(-c3cccnc3)cc2c1
Aromatase [1]
  inhibition at 50 µM: 27.9%
[2]
  Ratio: 1.7

## COc1ccc2ccc(-c3cc4ccccc4[nH]3)cc2c1
Aromatase [1]
  inhibition at 50 µM: 0.07%
[2]
  Ratio: 0.74

## C#CCn1c(-c2ccccc2)cc2ccccc21
Aromatase [1]
  inhibition at 50 µM: 26.3%
[2]
  Ratio: 0.87

## Cc1ccc(-c2cc3ccccc3[nH]2)cc1
Aromatase [1]
  inhibition at 50 µM: 9.33%
[2]
  Ratio: 5.2
[4]
  CD: 6.4 µM

## Cn1c(-c2ccc(Cl)c(Cl)c2)cc2cc(N)ccc21
Aromatase [1]
  inhibition at 50 µM: 42%
[2]
  Ratio: 2.14
[4]
  CD: 46.7 µM

## c1ccc(-c2nc3ccccc3[nH]2)cc1
Aromatase [1]
  inhibition at 50 µM: 7.64%

## Brc1ccc(-c2cc3ccccc3[nH]2)cc1
Aromatase [1]
  inhibition at 50 µM: 4.8%
[2]
  Ratio: 2.8
[4]
  CD: 5.1 µM
